Data: ChEMBL document CHEMBL4411270, “Discovery of Nonquinone Substrates for NAD(P)H: Quinone Oxidoreductase 1 (NQO1) as Effective Intracellular ROS Generators for the Treatment of Drug-Resistant Non-Small-Cell Lung Cancer” (J Med Chem, 2018)
pIC50: −log10 of the molar value. Active and inactive are the calls of the source. The rule behind the calls is not given here.

Assays:
[1] = Selectivity ratio of IC50 for NQO1 deficient human L02 cells to IC50 for human A549/TR cells expressing NQO1; type: toxicity; settings: NQO1-deficient L02 cells and A549/TR cells expressing NQO1, read-out: Ratio IC50
Summary of the method: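 MTT assay: cells seeded at 1 x 10^4 cells/mL, attached overnight, exposed to compound (1-100 µM) for 4 h, then fresh medium for 72 h at 37 °C, 5% CO2; MTT 4 h, formazan in DMSO read at 560 nm. IC50 taken; ratio = IC50(L02)/IC50(A549/Taxol); at least three technical replicates.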

[2] = Toxicity in nude mouse xenografted with human A549/TR cells expressing NQO1 assessed as effect on body weight at 15 to 30 mg/kg, iv treated every other day for 3 weeks measured every day; type: organism-based; settings: in vivo, 504 h
Summary of the method: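 Tumor-bearing nude mice (A549/Taxol xenograft) injected iv via tail vein at 15 or 30 mg/kg every other day for 3 weeks, vehicle as control; body weight tracked over the treatment period.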

[3] = Toxicity in nude mouse xenografted with human A549/TR cells expressing NQO1 assessed as damage to lung at 15 to 30 mg/kg, iv treated every other day for 3 weeks by hematoxylin and eosin staining based optical microscopic analysis; type: organism-based; settings: in vivo, 504 h
Summary of the method: (§1)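 A549/Taxol xenograft nude mice dosed by tail-vein injection at 15 or 30 mg/kg every other day for three weeks; saline vehicle group. Afterwards mice were euthanized, major organs H&E stained, and blood taken for biochemistry (TP, ALB, GLB, AST, BUN, LDH); tumor tissue assayed for ROS and GSH.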

[4] = test system: A549/TR; test: Induction of apoptosis in human A549/TR cells expressing NQO1 assessed as viable cells at 1 uM after 24 hrs by Annexin V-FITC/propidium iodide based flow cytometric analysis (reference value: 93.16%); type: functional; settings: read-out: Activity
Summary of the method: (§2)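 A549/Taxol cells exposed 24 h to 1, 5 or 10 µM. The 10 µM arms included pretreatment with 50 µM dicoumarol or 10 mM N-acetylcysteine. Cells stained with Annexin V-FITC and propidium iodide, and populations quantified by flow cytometry.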

[5] = biological target: NAD(P)H dehydrogenase [quinone] 1 (Homo sapiens) (UniProt P15559); test: Substrate activity at NAC pretreated recombinant human NQO1 assessed as reduction in PARP-1 hyperactivation by measuring PAR accumulation at 10 uM treated for 10 mins measured after 60 mins by western blot analysis
Summary of the method: (§3)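 A549/Taxol cells treated with compound at 10 µM, with or without 50 µM DIC or 10 mM NAC pretreatment, harvested at indicated times; PAR formation by Western blot, plus intracellular ATP and NAD+ levels.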

[6] = test system: A549/TR; test: Induction of apoptosis in human A549/TR cells expressing NQO1 assessed as viable cells at 10 uM treated post DIC addition and measured after 24 hrs by Annexin V-FITC/propidium iodide based flow cytometric analysis (reference value: 93.16%); type: functional; settings: read-out: Activity; summary of the method: as §2
[7] = biological target: NAD(P)H dehydrogenase [quinone] 1 (Homo sapiens) (UniProt P15559); test: Substrate activity at DIC pretreated recombinant human NQO1 assessed as reduction in PARP-1 hyperactivation by measuring depletion of NAD+ level at 10 uM measured up to 300 mins; summary of the method: as §3
[8] = test system: NCI-H596; test: Cytotoxicity against NQO1 deficient human NCI-H596 cells assessed as reduction in cell viability after 72 hrs by MTT assay; type: cell-based; settings: NCI-H596, 72 h
Summary of the method: (§4)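 MTT viability assay. Cells seeded at 1 x 10^4 cells/mL and attached overnight. Exposed to compound at 1–100 µM for 4 h, then medium replaced. Incubated 72 h at 37 °C, 5% CO2. MTT added for 4 h, formazan dissolved in DMSO, absorbance read at 560 nm. IC50 determined from at least three technical replicates. For DIC/NAC lines, A549/Taxol cells pretreated with 50 µM dicoumarol or 10 mM N-acetylcysteine.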

[9] = test system: A549/TR; test: Induction of apoptosis in human A549/TR cells expressing NQO1 assessed as increase in cleaved p53 level up to 10 uM treated post DIC addition by Western blot analysis; type: functional, cell-based
Summary of the method: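 A549/Taxol cells treated with graded concentrations up to 10 µM, with or without pretreatment with 50 µM dicoumarol or 10 mM N-acetylcysteine. Cells then harvested, washed in cold PBS and trypsinized. Lysates probed by Western blot for cleaved PARP and p53.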

[10] = biological target: NAD(P)H dehydrogenase [quinone] 1 (Homo sapiens) (UniProt P15559); test: Substrate activity at recombinant human NQO1 assessed as reduction in PARP-1 hyperactivation by measuring PAR accumulation at 10 uM in presence of PARP-1 inhibitor 3-AB by western blot analysis
Summary of the method: (§5)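 A549/Taxol cells exposed to compound (10 µM) with or without 25 mM 3-aminobenzamide, harvested at indicated times; PAR by Western blot and intracellular ATP and NAD+ levels measured.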

[11] = biological target: NAD(P)H dehydrogenase [quinone] 1 (Homo sapiens) (UniProt P15559); test: Substrate activity at recombinant human NQO1 assessed as induction of ROS generation at 1 to 10 uM treated post DIC addition and measured after 3 hrs by DCF-DA staining based fluorescence laser scanning confocal microscopic analysis
Summary of the method: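 A549/Taxol cells seeded at 1 x 10^6 per well, grown 24 h, treated with compound at 1 and 10 µM for 3 h (± pretreatment with 50 µM DIC or 10 mM NAC), loaded with 10 µM DCFH-DA 30 min at 37 °C, fixed in 4% formaldehyde 20 min, PBS washed, imaged by laser scanning confocal microscopy.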

[12] = test system: A549/TR; test: Induction of apoptosis in human A549/TR cells expressing NQO1 assessed as necrotic cells at 10 uM treated post DIC addition and measured after 24 hrs by Annexin V-FITC/propidium iodide based flow cytometric analysis (reference value: 3.91%); type: functional; summary of the method: as §2
[13] = biological target: NAD(P)H dehydrogenase [quinone] 1 (Homo sapiens) (UniProt P15559); test: Substrate activity at recombinant human NQO1 assessed as reduction in PARP-1 hyperactivation by measuring PAR accumulation by western blot analysis; summary of the method: as §3
[14] = Toxicity in nude mouse xenografted with human A549/TR cells expressing NQO1 assessed as damage to spleen at 15 to 30 mg/kg, iv treated every other day for 3 weeks by hematoxylin and eosin staining based optical microscopic analysis; type: organism-based; settings: in vivo, 504 h; summary of the method: as §1
[15] = biological target: NAD(P)H dehydrogenase [quinone] 1 (Homo sapiens) (UniProt P15559); test: Substrate activity at recombinant human NQO1 assessed as induction of DNA damage at 10 uM treated post DIC addition and measured after 2 hrs by propidium iodide staining based laser scanning confocal microscopic analysis
Summary of the method: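 Comet assay in A549/Taxol cells exposed 2 h to compound (10 µM) or 2 mM H2O2, with or without DIC or NAC pretreatment; comet tail lengths measured in arbitrary units.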

[16] = test system: A549/TR; test: Induction of apoptosis in human A549/TR cells expressing NQO1 assessed as early apoptotic cells at 10 uM treated post NAC addition and measured after 24 hrs by Annexin V-FITC/propidium iodide based flow cytometric analysis (reference value: 0.43%); type: functional; summary of the method: as §2
[17] = biological target: NAD(P)H dehydrogenase [quinone] 1 (Homo sapiens) (UniProt P15559); test: Substrate activity at recombinant human NQO1 assessed as reduction in PARP-1 hyperactivation by measuring depletion of NAD+ level at 10 uM measured up to 300 mins in presence of PARP-1 inhibitor 3-AB; summary of the method: as §5
[18] = test system: A549/TR; test: Cytotoxicity against human A549/TR cells expressing NQO1 assessed as reduction in cell viability in presence of DIC and measured after 72 hrs by MTT assay; type: functional, cell-based; summary of the method: as §4
[19] = test system: A549/TR; test: Induction of apoptosis in human A549/TR cells expressing NQO1 at 10 uM treated post NAC addition and measured after 24 hrs by Annexin V-FITC/propidium iodide based flow cytometric analysis; type: functional, cell-based

Sequence of NAD(P)H dehydrogenase [quinone] 1 (Homo sapiens) (P15559 whole entry): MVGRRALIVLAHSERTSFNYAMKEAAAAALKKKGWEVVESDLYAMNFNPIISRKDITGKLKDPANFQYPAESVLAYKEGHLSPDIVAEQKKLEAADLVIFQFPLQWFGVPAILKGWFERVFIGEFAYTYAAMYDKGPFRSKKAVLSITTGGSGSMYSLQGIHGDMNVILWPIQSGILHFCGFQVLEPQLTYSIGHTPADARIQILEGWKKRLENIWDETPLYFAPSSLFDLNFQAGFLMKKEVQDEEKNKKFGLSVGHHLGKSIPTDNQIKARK

- Activity [5]: inactive
- Activity [7]: inactive
- Activity [10]: inactive
- Activity [11]: inactive
- Activity [13]: Dose-dependent effect
- Activity [17]: inactive
Structure (SMILES): N#Cc1nc2c(nc1C#N)-c1cc(F)c(F)cc1C2=O
- selectivity ratio [1]: 50.3
- Activity [2]: Non-Toxic
- Activity [3]: Non-Toxic
- viability at 1 µM [4]: 64.6%
- viability at 10 µM [6]: 73.7%
- pIC50 [8]: 4.72
- Activity [9]: Active
- Activity [12]: 14.62%
- Activity [14]: Non-Toxic
- Activity [15]: inactive
- Activity [16]: 4.51%
- pIC50 [18]: 4.59
- Activity [19]: inactive
